From ChEMBL document CHEMBL1125914, “Activity of acyclic 6-(phenylselenenyl)pyrimidine nucleosides against human immunodeficiency viruses in primary lymphocytes” (J Med Chem, 1991)

Legend:
[1] = Antiviral activity against human peripheral blood mononuclear cells, infected with HIV-1(strain LAV).; format: functional
How it was run: (§1)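 Primary human PBM cells infected with virus and exposed to compound. Virus in cell supernatant was quantified on day 6 post-infection by reverse transcriptase assay using poly(rA)n-oligo(dT)12-18 template-primer on disrupted virions. EC50 derived from the concentration-response curve by the Chou–Talalay median-effect method.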

Vero [2] = assay: Antiviral activity against Vero cells, infected with HSV-1.; format: functional, cell-based; details: Chlorocebus sabaeus
How it was run: (§2)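 Plaque reduction assay in Vero cells infected with HSV-1 strain F. Median effective concentration taken from the concentration-response curve by the Chou–Talalay median-effect method.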

[3] = The compound was tested for toxicity in Vero cells.; format: cell-based; details: Chlorocebus sabaeus (African green monkey)
Nucleic Acid = assay: Inhibitory activity against DNA polymerase-alpha derived from peripheral blood mononuclear cells; design: species or system Homo sapiens
How it was run: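 Selectivity counter-screen against DNA polymerase α purified from human PBM cells. Median inhibitory concentration derived from the concentration-response curve by the Chou–Talalay median-effect method.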

[4] = The compound was tested for toxicity in peripheral blood mononuclear cells; format: functional, Homo sapiens
[5] = Antiviral activity against human peripheral blood mononuclear cells, infected with HIV-1(strain LAV); format: functional
How it was run: (§3)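 Human PBM cells were infected with HIV-1 strain LAV or HIV-2 strain ROD-2. On day 6 after infection, virus in the cell supernatant was quantitated by reverse transcriptase assay using poly(rA)n-oligo(dT)12-18 as template-primer. EC50 was derived from the concentration-response curve by the Chou–Talalay median-effect method.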

[6] = Antiviral activity against human peripheral blood mononuclear cells, infected with HIV-2(strain ROD-2); format: functional; how it was run: as §3
Vero [7] = assay: Antiviral activity against Vero cells, infected with HSV-1; format: functional, cell-based; details: Chlorocebus sabaeus; how it was run: as §2
[8] = The compound was tested for toxicity in Vero cells; format: cell-based; details: Chlorocebus sabaeus (African green monkey)
[9] = The compound was tested for toxicity in peripheral blood mononuclear cells.; format: functional, Homo sapiens
[10] = Antiviral activity against human peripheral blood mononuclear cells, infected with HIV-2(strain ROD-2).; format: functional; how it was run: as §1
[11] = biological target: T1, Human immunodeficiency virus type 1 reverse transcriptase (Human immunodeficiency virus 1, UniProt Q72547); assay: Inhibition of HIV-1 reverse transcriptase.
[12] = biological target: T1, Human immunodeficiency virus type 1 reverse transcriptase; assay: Inhibition of HIV-1 reverse transcriptase recombinant p66

| EC50 [1] [µM] | EC50 [10] [µM] | IC50 [11] [µM] | Structure (SMILES) | EC50 (Vero [2]) [µM] | IC50 [3] [µM] | IC50 (Nucleic Acid) [µM] | IC50 [4] [µM] | EC50 [5] [µM] | EC50 [6] [µM] | EC50 (Vero [7]) [µM] | IC50 [8] [µM] | IC50 [9] [µM] | IC50 [12] [µM] |
| --- | --- | --- | --- | --- | --- | --- | --- | --- | --- | --- | --- | --- | --- |
| > 100 |  |  | O=c1[nH]c(=O)n(COCCO)cc1Cl | > 100 | > 100 |  |  |  |  |  |  |  |  |
|  |  |  | O=c1[nH]c(=O)n(COCCO)c([Se]c2ccccc2)c1Cl |  |  | > 100 | > 100 | 3.1 | 7.9 | > 100 | 7.5 |  |  |
|  |  |  | Cc1c([Se]c2ccccc2)n(COCCO)c(=O)[nH]c1=O |  |  | > 100 | > 200 | 0.96 | 25.6 | > 100 | > 100 |  |  |
|  |  |  | Cc1c([Se]c2ccccc2)n(COCCO)c(=S)[nH]c1=O |  |  | > 100 | > 100 | 2.8 | 5.8 | > 100 | 60.7 |  |  |
|  |  |  | O=c1ccn(COCCO)c(=O)[nH]1 |  |  |  | > 100 | > 100 |  | > 100 | > 100 |  |  |
|  |  |  | O=c1cc([Se]c2ccccc2)n(COCCO)c(=O)[nH]1 |  |  | > 100 | > 100 | 13 | 9.6 | > 200 | > 100 |  |  |
| > 100 |  |  | Cc1cn(COCCO)c(=O)[nH]c1=O | > 100 | > 100 |  |  |  |  |  |  | > 100 |  |
| > 100 |  |  | O=c1[nH]c(=O)n(COCCO)cc1F | > 100 | > 100 |  |  |  |  |  |  | 67 |  |
| > 100 |  |  | O=c1[nH]c(=O)n(COCCO)cc1Br | > 100 | > 100 |  |  |  |  |  |  | 100 |  |
| > 100 |  |  | Cc1cn(COCCO)c(=S)[nH]c1=O | > 100 | > 100 |  |  |  |  |  |  | > 100 |  |
|  |  |  | O=c1[nH]c(=O)n(COCCO)c([Se]c2ccccc2)c1F |  |  | > 100 | > 100 | 2 | 9.1 | > 100 | 25.7 |  |  |
|  |  |  | O=c1[nH]c(=O)n(COCCO)c([Se]c2ccccc2)c1Br |  |  | > 100 | > 100 | 3.7 | 2 | > 100 | 8.2 |  |  |
| 5.3 | > 100 | 17.5 | Cc1c(Sc2ccccc2)n(COCCO)c(=O)[nH]c1=O [HEPT] | > 100 | > 100 | > 100 |  |  |  |  |  | > 100 |  |
|  |  |  | Cc1cn([C@H]2C[C@H](N=[N+]=[N-])[C@@H](CO)O2)c(=O)[nH]c1=O [ZIDOVUDINE] |  |  | > 100 | > 100 | 0.004 | < 0.002 | > 100 | 26 |  | < 0.1 |
